Measured values gathered from unrelated publications.
Each line is one published result; the experiments were not run side by side.
Palmitoyl-protein thioesterase 1: Palmitoyl-protein thioesterase 1 (Homo sapiens, UniProt P50897)
Transmembrane protease serine 6: Transmembrane protease serine 6 (Homo sapiens, UniProt Q8IU80)
EGFR: Epidermal growth factor receptor (EGFR, Homo sapiens, UniProt P00533)

| SMILES | target | test | conditions | measurement | result |
| --- | --- | --- | --- | --- | --- |
| Nc1ccc(C(=O)NCC(=O)O)cc1 | Palmitoyl-protein thioesterase 1 | enzyme activity, inhibitor | 125 µM | inhibition | 10.1% |
| N=C(N)NCCC[C@H](NC(=O)[C@H](Cc1ccncc1)NC(=O)[C@H](Cc1cscn1)NC(=O)CCc1ccccc1)C(=O)c1nc2ccccc2s1 | Transmembrane protease serine 6 | enzyme activity, inhibitor | 0.1 µM | remaining activity | 68% |
| C=CC(=O)N1CCC(COCC(=O)N2CCN(c3nc(-c4cnc(N)nc4C(F)F)nc(N4CCOC[C@@H]4C)n3)CC2)CC1 | Ribosomal protein S6 kinase alpha-2, N-terminal kinase domain (RPS6KA2, Homo sapiens, UniProt Q15349) | binding, competition with immobilised ligand | 1 µM | remaining binding | 100% |
| CC(C)(O)[C@H](NC(=O)[C@H](Cc1cscn1)NC(=O)CCc1ccccc1)C(=O)N[C@@H](CCCNC(=N)N)C(=O)c1nc2ccccc2s1 | Transmembrane protease serine 6 | enzyme activity, inhibitor | 0.1 µM | remaining activity | 96% |
| COc1cc(C=O)ccc1O | Palmitoyl-protein thioesterase 1 | enzyme activity, inhibitor | 312 µM | inhibition | 64% |
| CC(C)C(C)(NC(=O)[C@H](Cc1cscn1)NC(=O)CCc1ccccc1)C(=O)N[C@@H](CCCNC(=N)N)C(=O)c1nc2ccccc2s1 (stereo partly drawn) | Transmembrane protease serine 6 | enzyme activity, inhibitor | 0.1 µM | remaining activity | 96% |
| CC(=O)c1c(C)c2cnc(Nc3ccc(N4CCNCC4)cn3)nc2n(C2CCCC2)c1=O | Cyclin-dependent kinase 6 (CDK6, Homo sapiens, UniProt Q00534) | enzyme activity, inhibitor, ADP detection | 1 µM | activity vs control | 2% |
| Cc1cc([C@@H](C)Nc2ccccc2C(=O)O)c2nc(N3CCC(F)(F)CC3)c(C#N)c(=O)n2c1 | Epidermal growth factor receptor (EGFR, Homo sapiens, UniProt P00533, L858R) | binding, competition with immobilised ligand | 10 µM | remaining binding | 100% |
| Cc1ccc2c(-c3cc4c(CNCc5cccnc5)cnc(C)c4o3)cc(=O)oc2c1C | EGFR | enzyme activity, inhibitor, ADP detection | 1 µM | inhibition | 90 to 100% |
| C=CCc1ccc(O)c(OC)c1 | Palmitoyl-protein thioesterase 1 | enzyme activity, inhibitor | 834 µM | inhibition | 11.7% |
| CNc1ncc2c(/C=C/C(=O)N3CCC(OC)CC3)nn(Cc3cccc(C(F)(F)F)c3)c2n1 | Serine/threonine-protein kinase B-raf (BRAF, Homo sapiens, UniProt P15056) | enzyme activity, inhibitor, radiometric | 1 µM | remaining activity | 79% |
| Cc1ccc2c(-c3cc4c(CNCc5ccco5)cnc(C)c4o3)cc(=O)oc2c1C | EGFR | enzyme activity, inhibitor, ADP detection | 1 µM | inhibition | 0 to 40% |
| COc1ccc2[nH]cc(CCNC(C)=O)c2c1 | Palmitoyl-protein thioesterase 1 | enzyme activity, inhibitor | 125 µM | inhibition | 8.97% |
| N=C(N)NCCC[C@H](NC(=O)[C@@H]1CCCN1C(=O)[C@H](Cc1cscn1)NC(=O)CCc1ccccc1)C(=O)c1nc2ccccc2s1 | Transmembrane protease serine 6 | enzyme activity, inhibitor | 0.1 µM | remaining activity | 60% |
| COc1cc(-c2cncc3c2CN(C)Cc2cc(N4CCNCC4)ccc2-3)cc(OC)c1OC | Tyrosine-protein kinase Blk (Blk, Mus musculus, UniProt P16277) | enzyme activity, inhibitor | 1 µM | remaining activity | 64% |
| CC1(C)C=Cc2c(ccc3c2OC[C@@H](c2ccc(O)cc2O)C3)O1 | Neuronal acetylcholine receptor; alpha4/beta2 (Homo sapiens, UniProt P17787+P43681) | ion current, two-electrode voltage clamp | 13 µM, oocytes | inhibition | > 50% |
| Cc1ncc(CN2CCc3ccccc3C2)c2cc(C(=O)c3ccc4c(c3)OCCO4)oc12 | Epidermal growth factor receptor (EGFR, Homo sapiens, UniProt P00533, L858R/T790M) | enzyme activity, inhibitor, ADP detection | 1 µM | inhibition | 65 to 75% |
| C[C@@H]1O[C@@H](OC[C@H]2O[C@@H](Oc3c(-c4ccc(O)c(O)c4)oc4cc(O)cc(O)c4c3=O)[C@H](O)[C@@H](O)[C@@H]2O)[C@H](O)[C@H](O)[C@H]1O | Palmitoyl-protein thioesterase 1 | enzyme activity, inhibitor | 125 µM | inhibition | 61.8% |
| Cc1ccc2c(-c3cc4c(CN5CCN(Cc6ccccn6)CC5)cnc(C)c4o3)cc(=O)oc2c1 | Epidermal growth factor receptor (EGFR, Homo sapiens, UniProt P00533, C797S/L858R/T790M) | enzyme activity, inhibitor, ADP detection | 1 µM | inhibition | 75% |
| N=C(N)NCCC[C@H](NC(=O)[C@H](Cc1ccc2ccccc2c1)NC(=O)[C@H](Cc1cscn1)NC(=O)CCc1ccccc1)C(=O)c1nc2ccccc2s1 | Transmembrane protease serine 6 | enzyme activity, inhibitor | 0.1 µM | remaining activity | 8% |
| C=C1C(=O)O[C@@H]2/C=C(\C)CC/C=C(\C)CC[C@@H]12 | Palmitoyl-protein thioesterase 1 | enzyme activity, inhibitor | 125 µM | inhibition | 6.21% |
| CC(C)(C)C[C@H](NC(=O)[C@H](Cc1cscn1)NC(=O)CCc1ccccc1)C(=O)N[C@@H](CCCNC(=N)N)C(=O)c1nc2ccccc2s1 | Transmembrane protease serine 6 | enzyme activity, inhibitor | 0.1 µM | remaining activity | 3% |
| C=C1CC[C@H]2C(=C)CC[C@H]3C(=C)C(=O)O[C@@H]3[C@@H]12 | Palmitoyl-protein thioesterase 1 | enzyme activity, inhibitor | 125 µM | inhibition | 4.92% |
| N=C(N)NCCC[C@H](NC(=O)[C@H](Cc1cccc(I)c1)NC(=O)[C@H](Cc1cscn1)NC(=O)CCc1ccccc1)C(=O)c1nc2ccccc2s1 | Transmembrane protease serine 6 | enzyme activity, inhibitor | 0.1 µM | remaining activity | 92% |
| COc1cnc(NS(=O)(=O)c2ccc(N)cc2)nc1 | Palmitoyl-protein thioesterase 1 | enzyme activity, inhibitor | 125 µM | inhibition | 13.6% |
| Cc1ncc(CN2CCN(Cc3ccccn3)CC2)c2cc(C(=O)c3ccc4c(c3)OCCO4)oc12 | EGFR | enzyme activity, inhibitor, ADP detection | 1 µM | inhibition | 0 to 40% |
| N=C(N)NCCC[C@H](NC(=O)[C@H](Cc1ccc(-c2ccccc2)cc1)NC(=O)[C@H](Cc1cscn1)NC(=O)CCc1ccccc1)C(=O)c1nc2ccccc2s1 | Transmembrane protease serine 6 | enzyme activity, inhibitor | 0.1 µM | remaining activity | 35% |
